Experimental findings from publication PMC6601336 (ACS chemical biology, 2019) are described below.

The target in series [1] is T1, WT LasR (Pseudomonas aeruginosa, UniProt P25084).
T1 sequence (P25084 1-239): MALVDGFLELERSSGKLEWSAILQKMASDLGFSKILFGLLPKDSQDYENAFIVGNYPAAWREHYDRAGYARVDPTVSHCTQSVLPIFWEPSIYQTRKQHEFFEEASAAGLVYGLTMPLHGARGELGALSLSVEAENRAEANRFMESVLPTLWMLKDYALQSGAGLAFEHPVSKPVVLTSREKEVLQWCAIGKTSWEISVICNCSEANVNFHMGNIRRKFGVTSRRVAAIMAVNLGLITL
Kind of series: E. coli lasB-lux reporter assay, WT LasR. The format is cell-based. A general note: Reporter assays use an easily measured gene product as a stand-in for the process of interest.

The subject of series [2] is WT LasR. Kind of series: E. coli lasB-lux reporter assay, WT LasR. The format is cell-based, Pseudomonas aeruginosa. As to conditions: LasR T75V, Y93F and A127W single mutations, each relative to WT LasR.
Series [3] addresses T2, LasR T75V (Pseudomonas aeruginosa, UniProt P25084, T75V).
T2 sequence (P25084 1-239 T75V): T1 sequence (P25084 1-239) with T75V
Put plainly: E. coli lasB-lux reporter assay, LasR T75V. In kind it is cell-based.

Series [4] concerns the target T3, LasR T75V/Y93F (Pseudomonas aeruginosa, UniProt P25084, T75V/Y93F).
T3 sequence (P25084 1-239 T75V/Y93F): T1 sequence (P25084 1-239) with T75V, Y93F
Kind of series: E. coli lasB-lux reporter assay, LasR T75V/Y93F. The format is cell-based.

Series [5] addresses T4, LasR T75V/A127W (Pseudomonas aeruginosa, UniProt P25084, A127W/T75V).
T4 sequence (P25084 1-239 T75V/A127W): T1 sequence (P25084 1-239) with T75V, A127W
Put plainly: E. coli lasB-lux reporter assay, LasR T75V/A127W. In kind it is cell-based.

For series [6], the target named is T5, LasR T75V/Y93F/A127W (Pseudomonas aeruginosa, UniProt P25084, A127W/T75V/Y93F).
T5 sequence (P25084 1-239 T75V/Y93F/A127W): T1 sequence (P25084 1-239) with T75V, Y93F, A127W
Kind of series: E. coli lasB-lux reporter assay, LasR T75V/Y93F/A127W. In kind it is cell-based.

The target of series [7] is T6, LasR R61A (Pseudomonas aeruginosa, UniProt P25084, R61A).
T6 sequence (P25084 1-239 R61A): T1 sequence (P25084 1-239) with R61A
Kind of series: E. coli lasB-lux reporter assay, LasR R61A. In kind it is cell-based.

The target of series [8] is T1, WT LasR. Put plainly: P. aeruginosa PA14 rhlA-mNG reporter assay, WT lasR. The format is cell-based, Pseudomonas aeruginosa PA14. The note with it: ΔlasI P. aeruginosa PA14, 10 μM. The method, boiled down:
(§1)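 P. aeruginosa PA14 lasI strains carried WT or T75V/Y93F/A127W lasR at the native chromosomal locus and a chromosomal prhlA-mNG fusion. Overnight cultures were diluted 1:1000 in LB with test compound at 10 μM and grown at 37°C for 8 h. Cells were pelleted and resuspended in PBS. Fluorescence was read at ex 485/em 535 nm, with A600 measured in parallel. n=3, SEM; multiple t-tests.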

Series [9] deals with T5, LasR T75V/Y93F/A127W. Kind of series: P. aeruginosa PA14 rhlA-mNG reporter assay, lasR T75V/Y93F/A127W. In kind it is cell-based, Pseudomonas aeruginosa PA14. As to conditions: ΔlasI P. aeruginosa PA14, 10 μM. The method, boiled down: as §1
Series [10] addresses T5, LasR T75V/Y93F/A127W. Kind of series: Pyocyanin assay, ΔlasI strain with LasR T75V/Y93F/A127W. As to conditions: 10 μM. The format is cell-based, Pseudomonas aeruginosa PA14. The method, boiled down:
(§2)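 Overnight LB cultures of PA14 lasI (WT lasR) or lasI lasR T75V/Y93F/A127W were grown at 37°C, diluted (100 μL into 3 mL LB) and shaken 8 h at 37°C. They were then diluted 2 μL into 2 mL LB with DMSO or compound and shaken 17 h at 37°C. OD600 was read, then supernatant OD695 after centrifugation. Pyocyanin = OD695/OD600. n=3, SEM.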

Series [11] concerns the target T7, WT LasR LBD (Pseudomonas aeruginosa, UniProt P25084).
T7 sequence (P25084 1-173 limits assumed): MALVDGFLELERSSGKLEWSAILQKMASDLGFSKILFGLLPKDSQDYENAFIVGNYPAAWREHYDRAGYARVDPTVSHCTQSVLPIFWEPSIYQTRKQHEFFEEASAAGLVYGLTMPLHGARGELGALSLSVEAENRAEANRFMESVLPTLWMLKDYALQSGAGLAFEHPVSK
Put plainly: Protein solubility assay, WT LasR LBD produced in E. coli. The note with it: 10 μM compound. The format is cell-based. In short, it runs like this:
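E. coli BL21(DE3) with plasmid-borne 6xHis-WT LasR LBD were grown overnight, diluted 1:500 in LB with ampicillin and grown to OD600 0.5. Cells were induced with 1 mM IPTG plus test compound at 10 μM final, then shaken 4 h at 25°C or 37°C. Whole-cell lysate and soluble fractions were compared by band intensity. Fraction soluble = soluble band / whole-cell lysate band.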

The target in series [12] is T8, LasR LBD (Pseudomonas aeruginosa, UniProt P25084).
T8 sequence (P25084 1-173 limits assumed): T7 sequence (P25084 1-173 limits assumed)
Put plainly: Thermal shift assay, LasR LBD:BB0126. The format is binding. In short, it runs like this:
(§3)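 6xHis-LasR LBD (WT or T75V/Y93F/A127W) was expressed in E. coli BL21(DE3) with 1 mM IPTG and 100 μM ligand (4 h, 25°C), then purified by Ni-NTA and size exclusion. Ligand-bound protein at 5 μM in 20 mM Tris-HCl pH 8, 200 mM NaCl, 1 mM DTT, with DMSO or 10 μM ligand, stood 15 min at room temperature. SYPRO Orange was added just before the run. Heating from 25 to 99°C at 0.05°C/s; fluorescence on ROX setting.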

Series [13] has as its target T9, LasR LBD T75V/Y93F/A127W (Pseudomonas aeruginosa, UniProt P25084, A127W/T75V/Y93F).
T9 sequence (P25084 1-173 T75V/Y93F/A127W limits assumed): T7 sequence (P25084 1-173 limits assumed) with T75V, Y93F, A127W
Put plainly: Thermal shift assay, LasR LBD T75V/Y93F/A127W:BB0126. The format is binding. The note with it: for effect of excess ligand on Tm: LasR LBD T75V/Y93F/A127W:BB0126 with 10 μM excess ligand. The method, boiled down:
as §3

In series [14] the test system is luciferase. Put plainly: Off-target inhibition of luciferase in the E. coli lasB-lux reporter strain. In kind it is cell-based. The note with it: high concentrations (>10 μM).
Series [15] addresses T1, WT LasR. Kind of series: Pyocyanin assay, ΔlasI strain with WT LasR. In kind it is cell-based, Pseudomonas aeruginosa PA14. The note with it: 10 μM. The method, boiled down:
as §2

In series [16] the target is T10, LasR Y93F (Pseudomonas aeruginosa, UniProt P25084, Y93F).
T10 sequence (P25084 1-239 Y93F): T1 sequence (P25084 1-239) with Y93F
Kind of series: E. coli lasB-lux reporter assay, LasR Y93F. The format is cell-based.

In series [17] the target is T11, LasR Y93F/A127W (Pseudomonas aeruginosa, UniProt P25084, A127W/Y93F).
T11 sequence (P25084 1-239 Y93F/A127W): T1 sequence (P25084 1-239) with Y93F, A127W
Put plainly: E. coli lasB-lux reporter assay, LasR Y93F/A127W. The format is cell-based.

As usually defined, the EC50 is the midpoint of the concentration-response curve. The low end stands for greater potency, the high end for weaker potency. Usually Tm stands for the temperature at the midpoint of the melting transition.

Where a chain is given by its changes, count along the chain named.

In the case of `CS(=O)(=O)c1cccc(OCCCC(=O)N[C@H]2C[C@@H]3C[C@@H]3C2=O)c1` (relative stereo) [BB0126, 4-(3-(methylsulfonyl)phenoxy)-N-(rel-(1S,3S,5S)-2-oxobicyclo[3.1.0]hexan-3-yl)butanamide], the EC50 in series [1] is more than 3.1 µM; in series [3] it was 1.5 µM; in series [4], 0.6 µM; in [5] it was 0.05 µM; in [6], 0.05 µM; in series [7], more than 10 µM. Besides, the “fold lower EC50 with the mutations” value in series [2] is reported as 2-to 6 fold. The “activation of prhlA-mNG” value in [8] is reported as “not in response to BB0126”; in series [9] it was “activated the reporter”. Further, in series [10], the pyocyanin production result is listed as “responded to BB0126”. Also, the “soluble WT LasR LBD” value in [11] (induction at 25°C) is given as “yielded soluble WT LasR LBD”; in series [11] (induction at 37°C) it was “significantly less soluble”. Further, in [12] (LasR LBD:BB0126 in the presence of excess BB0126 (10 μM)), the melting temperature peak worked out at 49.9 °C. In addition, the “thermal stability of the complex” value in [12] (LasR LBD:BB0126 without additional ligand) is on record as “unstable above room temperature”. Moreover, in series [13], the “effect of excess ligand on Tm” value is recorded as “further enhanced the Tm”. For the same compound, the Tm in series [13] (LasR LBD T75V/Y93F/A127W:BB0126 without additional ligand) was found to be 46.8 °C. Also, the “off-target inhibition of luciferase” value in [14] is given as “caused off-target inhibition of luciferase”.

In the case of `CCCCCCCCCC(=O)CC(=O)N[C@H]1CCOC1=O` [3OC12HSL, N-3-oxo-dodecanoyl-L-homoserine lactone, reference compound], the pyocyanin production entry in series [15] is on record as “induced pyocyanin production”. Further, the “soluble WT LasR LBD” value in series [11] (induction at 25°C) was “yielded soluble WT LasR LBD”. Further, the “stabilization by exogenous ligand” value in series [12] (LasR LBD:BB0126 with 10 μM exogenous 3OC12HSL) is “highly effective at binding to and stabilizing the LasR LBD”. In addition, the “effect of excess ligand on Tm” value in [13] is on record as “had no effect”.

On to `O=C(CCCOc1cccc(Br)c1)N[C@H]1C[C@@H]2C[C@@H]2C1=O` (relative stereo) [BB0020, 4-(3-bromophenoxy)-N-(rel-(1S,3S,5S)-2-oxobicyclo[3.1.0]hexan-3-yl)butanamide], for which the EC50 in series [1] came to 0.006 µM; in series [3], 0.015 µM; in [16], 0.015 µM; in [4] it was 0.02 µM; in series [5], 0.02 µM; in series [17], 0.1 µM. Besides, the EC50 in series [6] turned out to be 0.02 µM. Moreover, the entries for the “activation of prhlA-mNG” value in series [8] and in [9] were “activated prhlA-mNG” and “activated the reporter”, respectively. For the same compound, the pyocyanin production result in [15] and in series [10] was “activated both LasR alleles equally” each time. In addition, in [11] (induction at 25°C), the “soluble WT LasR LBD” value is “yielded soluble WT LasR LBD”. In [14], the “off-target inhibition of luciferase” value is reported as “caused off-target inhibition of luciferase”.
